Laboratory results taken from ChEMBL document CHEMBL1212800, “Influence of alpha-1 glycoprotein acid concentrations and variants on atazanavir pharmacokinetics in HIV-infected patients included in the ANRS 107 trial” (Antimicrob Agents Chemother, 2010).

Legend:
[1] = target: Albumin (Homo sapiens, UniProt P02768); experiment: Binding affinity to human serum albumin; format: ADME; conditions: isolated protein
Outline: (§1)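 In vitro binding: alpha-1 glycoprotein acid or serum albumin solutions in pH 7.4 phosphate-buffered saline with added atazanavir. Bound and unbound drug separated by ultrafiltration of 500-µl samples (30,000 Da cutoff membrane), 2 h at 30°C. Ultrafiltrate drug measured by HPLC-UV at 220 nm (C18 column, liquid-liquid extraction, internal standard). Unbound fraction taken as unbound/total concentration. Binding profiled as bound versus unbound concentration.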

[2] = Binding affinity to human alpha-1-glycoprotein acid; format: ADME; outline: as §1
[3] = Apparent oral clearance in human by one-compartment model; format: ADME, organism-based; conditions: in vivo
Outline: (§2)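 HIV-infected patients (ANRS 107) on atazanavir plus ritonavir plus tenofovir plus optimized background. Week-6 predose plasma trough samples; 10-patient substudy also sampled at 1, 2, 3, 5, 8 and 24 h postdose. Plasma held at −20°C, assayed by LC-MS/MS (LOQ 1 ng/ml). Population analysis used a one-compartment model with first-order absorption and elimination, exponential interindividual variability and proportional residual error.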

[4] = Apparent oral clearance in human by covariate model; format: ADME, organism-based; conditions: in vivo; outline: as §2
[5] = Apparent volume of distribution with respect to the bioavailability in human by one-comparment model; format: ADME, organism-based; conditions: in vivo, read-out: Vc/F; outline: as §2
[6] = Apparent volume of distribution with respect to the bioavailability in human by covariate model; format: ADME, organism-based; conditions: in vivo, read-out: Vc/F; outline: as §2
[7] = organism: Homo sapiens; experiment: Absorption rate constant in human by one-compartment model; format: ADME, organism-based; conditions: in vivo; outline: as §2
[8] = organism: Homo sapiens; experiment: Absorption rate constant in human by covariate model; format: ADME, organism-based; conditions: in vivo; outline: as §2
[9] = Half life in patient with elevated alpha-1- glycoprotein acid level by covariate model; format: ADME, organism-based; conditions: human, in vivo; outline: as §2
[10] = Half life in patient with elevated alpha-1- glycoprotein acid level by one-compartment model; format: ADME, organism-based; conditions: human, in vivo; outline: as §2
[11] = AUC in patient with elevated alpha-1- glycoprotein acid level by covariate model; format: ADME, organism-based; conditions: human, in vivo; outline: as §2
[12] = AUC in patient with elevated alpha-1- glycoprotein acid level by one-compartment model; format: ADME, organism-based; conditions: human, in vivo; outline: as §2
[13] = Half life in patient with => 40 IU/liter ALAT level by covariate model; format: ADME, organism-based; conditions: human, in vivo; outline: as §2
[14] = Half life in patient with => 40 IU/liter ALAT level by one-compartment model; format: ADME, organism-based; conditions: human, in vivo; outline: as §2
[15] = AUC in patient with => 40 IU/liter ALAT level by covariate model; format: ADME, organism-based; conditions: human, in vivo; outline: as §2
[16] = AUC in patient with => 40 IU/liter ALAT level by one-compartment model; format: ADME, organism-based; conditions: human, in vivo; outline: as §2

Sequence of Albumin (P02768 whole entry): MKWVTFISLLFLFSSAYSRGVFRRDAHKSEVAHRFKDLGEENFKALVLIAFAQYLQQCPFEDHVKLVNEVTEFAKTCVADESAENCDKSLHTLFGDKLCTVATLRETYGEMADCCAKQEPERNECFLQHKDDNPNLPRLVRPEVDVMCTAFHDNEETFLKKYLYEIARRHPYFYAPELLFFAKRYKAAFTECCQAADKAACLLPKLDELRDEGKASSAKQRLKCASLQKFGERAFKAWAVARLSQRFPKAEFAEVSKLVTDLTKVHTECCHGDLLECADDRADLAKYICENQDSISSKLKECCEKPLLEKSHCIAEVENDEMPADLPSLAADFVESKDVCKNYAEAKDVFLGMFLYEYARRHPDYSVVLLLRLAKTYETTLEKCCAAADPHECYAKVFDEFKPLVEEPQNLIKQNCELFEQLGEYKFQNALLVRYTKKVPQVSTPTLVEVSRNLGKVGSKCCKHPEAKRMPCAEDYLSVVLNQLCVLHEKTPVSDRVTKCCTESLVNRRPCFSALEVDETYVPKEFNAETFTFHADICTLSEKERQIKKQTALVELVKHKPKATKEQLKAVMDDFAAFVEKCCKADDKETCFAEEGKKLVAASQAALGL

Work on `COC(=O)N[C@H](C(=O)N[C@@H](Cc1ccccc1)[C@@H](O)CN(Cc1ccc(-c2ccccn2)cc1)NC(=O)[C@@H](NC(=O)OC)C(C)(C)C)C(C)(C)C` [ATAZANAVIR] yielded an Activity [1] of 21.3%, an Activity [2] of 31.1% and a CL/F [3] of 130 mL/min. It also gave a CL/F [4] of 222 mL/min, a Vd/F [5] of 78.2 L and a Vd/F [6] of 79.7 L. The ka [7] was 0.75 h⁻¹, the ka [8] was 0.73 h⁻¹ and the half-life [9] was 9 h. The half-life [10] was 9 h, the AUC [11] was 49600 ng·h/mL and the AUC [12] was 49600 ng·h/mL. The half-life [13] was 7.8 h, the half-life [14] was 7.8 h and the AUC [15] was 47400 ng·h/mL. For the same compound, the AUC [16] was 47400 ng·h/mL.
